Assay results from PMC12376879 (RSC Advances, 2025).

Biological target: human serum albumin (HSA) (Homo sapiens, UniProt P02768)
Experiment: Isothermal titration calorimetry with HSA
Assay type: binding
Summary of the method: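 HSA (60 μM) in the sample cell, titrated with test compound from the syringe. All solutions were in 5% DMSO in 20 mM phosphate buffer, pH 7.4, with the same solution in the reference cell. Concentrations were set by A280. The run was 19 injections (0.4 μl, then 18 × 2 μl) at 150 s intervals, stirring at 750 rpm. Ligand-into-buffer dilution heats were subtracted. Ka, n, ΔH and ΔS were fitted; ΔG was calculated from them.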

Sequence of human serum albumin (HSA) (P02768 25-609): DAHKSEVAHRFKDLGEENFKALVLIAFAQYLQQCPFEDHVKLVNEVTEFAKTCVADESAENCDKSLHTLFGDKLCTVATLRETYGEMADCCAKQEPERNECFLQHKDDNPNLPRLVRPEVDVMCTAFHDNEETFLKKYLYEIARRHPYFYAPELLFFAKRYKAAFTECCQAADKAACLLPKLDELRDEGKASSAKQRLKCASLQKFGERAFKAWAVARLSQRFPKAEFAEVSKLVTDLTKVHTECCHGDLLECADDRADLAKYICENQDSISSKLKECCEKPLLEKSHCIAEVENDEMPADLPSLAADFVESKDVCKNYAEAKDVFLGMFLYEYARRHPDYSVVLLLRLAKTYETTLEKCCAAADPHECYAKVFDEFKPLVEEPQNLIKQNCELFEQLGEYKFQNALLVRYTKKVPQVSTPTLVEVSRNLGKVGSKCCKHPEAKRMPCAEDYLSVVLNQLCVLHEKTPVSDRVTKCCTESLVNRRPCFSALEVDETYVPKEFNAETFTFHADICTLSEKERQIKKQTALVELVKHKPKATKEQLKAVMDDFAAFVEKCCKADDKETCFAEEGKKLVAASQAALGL

Enthalpy (ΔHm), ITC (298 K, HSA): -2.53 kcal/mol
Gibbs free energy (ΔGm), ITC (298 K, HSA): -6.84 kcal/mol
Stoichiometry (n), ITC (298 K, HSA): 0.9
Entropy (ΔS) of binding to HSA (calculated from ITC results): +60.4 J K^−1 mol^−1
Compound: Cc1ccnc2c1NC(=O)c1cccnc1N2C1CC1 [nevirapine]
